Data: ChEMBL document CHEMBL4152315, “Rational modification of a lead molecule: Improving the antifungal activity of indole - triazole - amino acid conjugates” (Eur J Med Chem, 2018)
Values after ≈ are worked out from the molar mass of the structure shown.

Experiments:
Candida albicans [1] = test: Antifungal activity against Candida albicans MTCC 3958 assessed as zone of growth inhibition after 48 hrs; assay type: functional
Procedure, shortened: (§1)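 Agar well diffusion: Malt Yeast Agar (C. albicans) or Czapek Yeast Extract Agar (A. niger) swabbed with 100 µL inoculum at 1×10^5 CFU/mL; 6 mm wells filled with 128 µg/50 µL compound in 5% DMSO (10% DMSO for poorly soluble ones). DMSO negative controls, fluconazole reference. 28 °C for 48 h; zone of inhibition as mean of triplicates.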

Aspergillus niger [2] = test: Antifungal activity against Aspergillus niger MTCC 9933 assessed as zone of growth inhibition after 48 hrs; assay type: functional; procedure, shortened: as §1
Aspergillus niger [3] = test: Antifungal activity against Aspergillus niger MTCC 9933 after 72 hrs; assay type: functional; details: MTCC 9933, 72 h
Procedure, shortened: (§2)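 Broth tube dilution MIC: tested at 128, 64, 32, 16 and 8 μg/mL; Yeast Malt Broth for C. albicans, Czapek Dox Broth for A. niger. Inoculum 1×10³ CFU/mL final; 5% DMSO negative control, fluconazole reference. Incubated dark on rotary shaker (180 rpm), 28 °C, 48 h (C. albicans) or 72 h (A. niger); lowest concentration preventing visible growth recorded.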

Candida albicans [4] = test: Antifungal activity against Candida albicans MTCC 3958 after 48 hrs; assay type: functional; details: MTCC 3958, 48 h; procedure, shortened: as §2
Erythrocyte = test: Cytotoxicity against sheep RBC assessed as cell viability at 1 mg/ml after 24 hrs by MTT assay relative to control; assay type: cell-based, Ovis aries
Procedure, shortened: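 Sheep blood mixed 10:3 with Alsever's solution. Plasma was removed by centrifugation, and cells were washed three times in 1X PBS and diluted to 1×10^5 cells/mL. Cells were preincubated 24 h at 37 °C, then exposed to compound for 24 h at 37 °C. MTT (5 mg/ml stock) was added for 4 h, formazan was dissolved in DMSO, and A595 was read. Control wells received 10% DMSO diluent.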

Row | Compound | inhibition zone (IZ) (Candida albicans [1]) | inhibition zone (IZ) (Aspergillus niger [2]) | MIC90 (Aspergillus niger [3]) | MIC90 (Candida albicans [4]) | Activity (Erythrocyte)
1 | COC(=O)[C@H](Cc1c[nH]c2ccccc12)NC(=O)C(=O)c1cn(Cc2cn(Cc3ccccc3)nn2)c2ccccc12 | 9 mm | 12 mm | 64 µg/mL (≈ 114 µM) | 128 µg/mL (≈ 228 µM) | 
2 | COC(=O)CC[C@H](NC(=O)C(=O)c1c[nH]c2ccccc12)C(=O)OC |  | 9 mm | > 128 µg/mL |  | 
3 | COC(=O)CNC(=O)C(=O)c1cn(Cc2cn(Cc3ccccc3)nn2)c2ccccc12 | 12 mm | 11 mm | 64 µg/mL (≈ 148 µM) | 64 µg/mL (≈ 148 µM) | 
4 | COC(=O)C[C@H](NC(=O)C(=O)c1cn(Cc2cn(Cc3ccccc3)nn2)c2ccccc12)C(=O)OC | 11 mm |  |  | 128 µg/mL (≈ 254 µM) | 
5 | O=C(N[C@@H](Cc1ccc(OCc2cn(Cc3ccccc3)nn2)cc1)C(=O)O)C(=O)c1cn(Cc2cn(Cc3ccccc3)nn2)c2ccccc12 | 16 mm | 15 mm | 32 µg/mL (≈ 46.1 µM) | 16 µg/mL (≈ 23 µM) | Non-Toxic
6 | O=C(O)C[C@H](NC(=O)C(=O)c1cn(Cc2cn(Cc3ccccc3)nn2)c2ccccc12)C(=O)O | 15 mm | 13 mm | 64 µg/mL (≈ 135 µM) | 32 µg/mL (≈ 67.3 µM) | 
7 | COC(=O)[C@H](Cc1ccc(OCc2cn(Cc3ccccc3)nn2)cc1)NC(=O)C(=O)c1cn(Cc2cn(Cc3ccccc3)nn2)c2ccccc12 |  | 13 mm | 64 µg/mL (≈ 90.3 µM) |  | 
8 | O=C(O)CC[C@H](NC(=O)C(=O)c1cn(Cc2cn(Cc3ccccc3)nn2)c2ccccc12)C(=O)O | 14 mm | 12 mm | > 32 µg/mL | 32 µg/mL (≈ 65.4 µM) | 
9 | C#CCOc1ccc(C[C@H](NC(=O)C(=O)c2cn(CC#C)c3ccccc23)C(=O)OC)cc1 | 13 mm | 13 mm | 64 µg/mL (≈ 145 µM) | 64 µg/mL (≈ 145 µM) | 
10 | OC(Cn1cncn1)(Cn1cncn1)c1ccc(F)cc1F [FLUCONAZOLE] | 19 mm | 18 mm | 8 µg/mL (≈ 26.1 µM) | 16 µg/mL (≈ 52.2 µM) | 
11 | O=C(N[C@@H](Cc1ccc(O)cc1)C(=O)O)C(=O)c1cn(Cc2cn(Cc3ccccc3)nn2)c2ccccc12 | 15 mm | 13 mm | > 32 µg/mL | 16 µg/mL (≈ 30.6 µM) | 
12 | C#CCn1cc(C(=O)C(=O)N[C@@H](CCC(=O)OC)C(=O)OC)c2ccccc21 | 9 mm |  |  | 128 µg/mL (≈ 333 µM) | 
13 | COC(=O)[C@H](Cc1ccc(O)cc1)NC(=O)C(=O)c1c[nH]c2ccccc12 |  | 9 mm | > 128 µg/mL |  | 
14 | COC(=O)[C@H](Cc1c[nH]c2ccccc12)NC(=O)C(=O)c1c[nH]c2ccccc12 | 14 mm |  |  | 32 µg/mL (≈ 82.2 µM) | 
15 | COC(=O)[C@H](Cc1ccc(O)cc1)NC(=O)C(=O)c1cn(Cc2cn(Cc3ccccc3)nn2)c2ccccc12 | 8 mm | 10 mm | 128 µg/mL (≈ 238 µM) | 128 µg/mL (≈ 238 µM) | 
16 | C#CCn1cc(C(=O)C(=O)N[C@@H](CC(=O)OC)C(=O)OC)c2ccccc21 | 13 mm |  |  | 64 µg/mL (≈ 173 µM) | 
17 | O=C(N[C@@H](Cc1c[nH]c2ccccc12)C(=O)O)C(=O)c1cn(Cc2cn(Cc3ccccc3)nn2)c2ccccc12 | 14 mm | 14 mm | > 32 µg/mL | 32 µg/mL (≈ 58.5 µM) | 
18 | COC(=O)C[C@H](NC(=O)C(=O)c1c[nH]c2ccccc12)C(=O)OC | 15 mm | 13 mm | 64 µg/mL (≈ 193 µM) | 32 µg/mL (≈ 96.3 µM) | 
19 | C#CCn1cc(C(=O)C(=O)N[C@@H](Cc2c[nH]c3ccccc23)C(=O)OC)c2ccccc21 | 10 mm | 9 mm | > 128 µg/mL | 128 µg/mL (≈ 299 µM) | 
20 | O=C(O)CNC(=O)C(=O)c1cn(Cc2cn(Cc3ccccc3)nn2)c2ccccc12 | 13 mm | 10 mm | 128 µg/mL (≈ 307 µM) | 32 µg/mL (≈ 76.7 µM) | 
21 | C#CCn1cc(C(=O)C(=O)N[C@@H](Cc2ccc(O)cc2)C(=O)OC)c2ccccc21 | 11 mm | 10 mm | 128 µg/mL (≈ 317 µM) | 64 µg/mL (≈ 158 µM) | 
22 | COC(=O)CNC(=O)C(=O)c1c[nH]c2ccccc12 | 10 mm |  |  | 128 µg/mL (≈ 492 µM) | 
23 | COC(=O)CC[C@H](NC(=O)C(=O)c1cn(Cc2cn(Cc3ccccc3)nn2)c2ccccc12)C(=O)OC | 10 mm | 11 mm | 64 µg/mL (≈ 124 µM) | 64 µg/mL (≈ 124 µM) | 
24 | C#CCn1cc(C(=O)C(=O)NCC(=O)OC)c2ccccc21 | 11 mm |  |  | 64 µg/mL (≈ 215 µM) | 
